In article PMC6137948 (Drug Design, Development and Therapy, 2018):
Entries after “also recorded” stand apart in the source; their conditions may differ.

Tests used:
E. faecalis 559 = assay: MIC, broth micro-dilution, pre-screening panel; assay type: cell-based, Enterococcus faecalis; conditions: E. faecalis 559 (VSE), Mueller Hinton broth
[1] = test system: non-immune activation of histamine release (inflammatory reaction to concanavalin A); assay: Pseudoallergic inflammatory reaction on concanavalin A; assay type: in vivo; conditions: male CBA mice; single IV dose of MTD
S. aureus 3797 (VISA) = assay: MIC, broth micro-dilution, pre-screening panel; assay type: cell-based, Staphylococcus aureus; conditions: S. aureus 3797 (VISA HIP-5836), Mueller Hinton broth
VISA = conditions: Introduction; cited from earlier work
[2] = test system: vancomycin-intermediate resistant Staphylococcus aureus (VISA); assay: MIC, pre-screening panel, summary for VISA strains; assay type: cell-based; conditions: summary of Table 1, S. aureus 3797 and 3798
S. haemolyticus 602 = assay: MIC, broth micro-dilution, pre-screening panel; assay type: cell-based, Staphylococcus haemolyticus; conditions: Mueller Hinton broth
VRE = conditions: Introduction; cited from earlier work
CBA mice = assay: Acute toxicity in mice; conditions: for MTD (LD10): CBA mice, single bolus IV injection in 5% glucose, Litchfield and Wilcoxon; for ratio between therapeutic (ED50) and toxic doses (MTD): ED50 in sepsis model / MTD in mice
S. epidermidis 533 = assay: MIC, broth micro-dilution, pre-screening panel; assay type: cell-based, Staphylococcus epidermidis; conditions: Mueller Hinton broth
E. faecium 568 = assay: MIC, broth micro-dilution, pre-screening panel; assay type: cell-based, Enterococcus faecium; conditions: E. faecium 568 (VSE), Mueller Hinton broth
S. aureus 3798 (VISA) = assay: MIC, broth micro-dilution, pre-screening panel; assay type: cell-based, Staphylococcus aureus; conditions: S. aureus 3798 (VISA HIP-5827), Mueller Hinton broth
[3] = test system: panel of clinical isolates of Gram-positive microorganisms; assay: MIC, pre-screening panel, summary for all tested strains; assay type: cell-based; conditions: text summary of Table 1, all strains of the pre-screening panel
[4] = test system: genera Staphylococcus and Enterococcus; assay: Antimicrobial susceptibility testing, panel of 676 isolates, summary; assay type: cell-based; conditions: for MIC90 for the genera Staphylococcus and Enterococcus: panel of 676 isolates, except for E. faecium
S. aureus (MSSA, n=179) = assay: Antimicrobial susceptibility testing of clinical isolates; assay type: cell-based, Staphylococcus aureus
Outline: (§1)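 Non-duplicate clinical isolates from hospitalised adults and children with community or nosocomial infections (skin/soft tissue, respiratory tract, bone, joint, urinary tract, abdominal). Tested per EUCAST recommendations by broth microdilution in Mueller Hinton broth following NCCLS procedures.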

E. faecalis (n=122) = assay: as above; assay type: cell-based, Enterococcus faecalis
Outline: as §1

E. faecium (n=75) = assay: Antimicrobial susceptibility testing of clinical isolates; assay type: cell-based, Enterococcus faecium; conditions: for MIC 50% (MIC50) / MIC 90% (MIC90): E. faecium n=75
[5] = test system: Coagulase-negative Staphylococcus (n=45); assay: Antimicrobial susceptibility testing of clinical isolates; assay type: cell-based
Outline: as §1

S. aureus (MRSA, n=255) = assay: as above; assay type: cell-based, Staphylococcus aureus
Outline: as §1

S. aureus (strain 10) = assay: Mouse model of staphylococcal sepsis; assay type: in vivo; conditions: staphylococcal sepsis in mice, IV
Outline: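 Female SHK mice (22–25 g), quarantined 2 weeks, infected IV with mouse-adapted S. aureus strain 10 at lethal dose (LD100 3 × 10^8 CFU/mouse). Thirty minutes later, test compound given IV in 5% glucose at 6 doses (0.25–4.5 mg/kg); comparator glycopeptides at 2.5–7.5 and 0.5–5.0 mg/kg. Untreated infected controls included. Mortality recorded daily for 10 days. ED50 by Barents frequency-accumulation method; ratios from ED50 values.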

[6] = VRE isolates of the E. faecium collection

Substance	MIC (E. faecalis 559)	pseudoallergic inflammatory reaction on concanavalin A, in words [1]	MIC (S. aureus 3797 (VISA))	MICs against VISA strains [2]	MIC (S. haemolyticus 602)	activity against VRE, in words (VRE)	MTD (LD10) (CBA mice)	MIC (S. epidermidis 533)	MIC (E. faecium 568)	MIC (S. aureus 3798 (VISA))	MICs against the tested strains [3]	MIC90 for the genera Staphylococcus and Enterococcus [4]	MIC 50% (MIC50) (S. aureus (MSSA, n=179))	MIC 90% (MIC90) (S. aureus (MSSA, n=179))	MIC 50% (MIC50) (E. faecalis (n=122))	MIC 90% (MIC90) (E. faecalis (n=122))	MIC 50% (MIC50) (E. faecium (n=75))	MIC 90% (MIC90) (E. faecium (n=75))	ratio between therapeutic (ED50) and toxic doses (MTD) (CBA mice; IV)	MIC 50% (MIC50) [5]	other results
Eremomycin [compound 2, reference compound]	0.5 µg/mL	statistically significant elevations of Me with respect to Mc	4 µg/mL	4 to 8 mg/L	0.25 µg/mL	inactive	877.9 mg/kg	0.25 µg/mL	0.5 µg/mL	4 µg/mL	–	–	–	–	–	–	–	–	–	–	MIC against VISA (VISA): 8 µg/mL; acute toxicity, fold lower than that of 1 (CBA mice; by LD50, CBA mice, IV): ~3 fold
Vancomycin pyrrolidide [compound 3]	2 µg/mL	–	4 µg/mL	–	0.5 µg/mL	–	–	0.5 µg/mL	1 µg/mL	8 µg/mL	0.5 to 8 mg/L	–	–	–	–	–	–	–	–	–	–
Vancomycin [compound 1, reference compound]	2 µg/mL	statistically significant elevations of Me with respect to Mc	8 µg/mL	4 to 8 mg/L	2 µg/mL	inactive	360 mg/kg	2 µg/mL	2 µg/mL	8 µg/mL	–	1 to 2 µg/mL	1 µg/mL	1 µg/mL	1 µg/mL	2 µg/mL	1 µg/mL	2 µg/mL	1/90	2 µg/mL	MIC for VISA isolates (VISA): ≥ 8 µg/mL; MIC for strains of vancomycin-resistant E. faecium (VRE) (E. faecium (n=75); [6]): > 64 µg/mL; number of resistant strains of E. faecium (VRE) (E. faecium (n=75); strains with MIC =64 mg/L (b1) / MIC >64 mg/L, number (% of strains)): 7 (8%); MIC 90% (MIC90) [5]: 2 µg/mL; MIC 50% (MIC50) (S. aureus (MRSA, n=255)): 1 µg/mL; MIC 90% (MIC90) (S. aureus (MRSA, n=255)): 2 µg/mL
Vancomycin piperidide [compound 4]	–	–	1 µg/mL	0.5 to 2 mg/L	–	–	–	0.5 µg/mL	0.5 µg/mL	1 µg/mL	0.5 to 8 mg/L	–	–	–	–	–	–	–	–	–	–
Eremomycin piperidide [compound 6]	–	–	0.5 µg/mL	0.5 to 2 mg/L	–	–	–	0.13 µg/mL	0.5 µg/mL	2 µg/mL	–	–	–	–	–	–	–	–	–	–	–
Eremomycin pyrrolidide [compound 5]	0.25 µg/mL	did not induce pseudoallergic inflammatory reaction; also recorded: non-significant difference; also recorded: no histamine release activity	1 µg/mL	0.5 to 2 mg/L	0.25 µg/mL	–	119.7 mg/kg	0.25 µg/mL	0.13 µg/mL	1 µg/mL	–	0.5 µg/mL	0.5 µg/mL	0.5 µg/mL	0.25 µg/mL	0.5 µg/mL	0.125 µg/mL	4 µg/mL	1/150	0.25 µg/mL	potency exceeding that of vancomycin (1) ([4]; S. aureus, coagulase-negative Staphylococcus and Enterococcus strains): 2–4 dilutions; ED50 times lower than that for 1 (S. aureus (strain 10)): 5 times; ED50 times lower than that for 2 (S. aureus (strain 10)): 2.5 times; MICs against VISA strains ([2]; listed as eremomycin pyrrolidide (5)): 1 mg/L; susceptibility of vancomycin-resistant E. faecium (VRE) strains, in words (E. faecium (n=75); [6]): susceptible; acute toxicity, fold higher (CBA mice; by LD50 compared with 1, CBA mice, IV): about 2 fold; therapeutically efficient dose, fold smaller than MTD (CBA mice; mice, IV): 150 fold; MIC 90% (MIC90) [5]: 0.5 µg/mL; MIC 50% (MIC50) (S. aureus (MRSA, n=255)): 0.25 µg/mL; MIC 90% (MIC90) (S. aureus (MRSA, n=255)): 0.5 µg/mL
